Experimental findings from the RNAGym collection of RNA variant scans (doi:10.1126/science.aae0568) are described below.

B1: tRNA (parent)
chain: GUUCCGUUGGCGUAAUGGUAACGCGUCUCCCUCCUAAGGAGAAGACUGCGGGUUCGAGUCCCGUACGGAACG

Variants at the floor of the assay were thinned out.

The variants in this data set derive from B1. The experiment in a line: yeast fitness relative to wild type (ratio to wild type); higher = fitter; tRNA-Arg(CCU), competitive growth, 37 C, YPD. In short, it runs like this: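 A pool of Saccharomyces cerevisiae strains, each with a tRNA-Arg(CCU) gene variant at the native genomic locus, was competed in YPD at 37°C for 24 hours across six parallel replicates. The variants had been chemically synthesised at a 3% per-site mutation rate over 69 sites, and gene amplicons before and after competition were read by 100-nucleotide paired-end sequencing. Darwinian fitness relative to wild type rested on changes in genotype frequencies. Genotypes required ≥ 100 starting reads, and estimates < 0.5 were set to 0.5.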
As for GUUCCGAGGGCGUAAUGGUAAUGCGUCUCUCUCCUAAGGAGGAGACUGCGGGUUCGAGUCACGUACGGAACG [U7A U8G C22U C30U A42G C61A], the yeast fitness is no more than 0.5.

As to GUUCCGCUGGCGUAAUGGUAGCGCGUCUCCCUCCUAAGGACAAGACUGCGGGCUCGAGUCCCGAACGGAACG [U7C A21G G41C U53C U64A], the yeast fitness is no more than 0.5.

As for GUUCCGCUGGCGUGAUGGUAACGCGUCUUCUUUCUAAGGAGAAGACUGCGGGUUUGAGUCCCGUACGGAACG [U7C A14G C29U C31U C33U C55U], the yeast fitness was no more than 0.5. To GUUCCGAUGGCGUAAUGGUAACGCGUCUCCCUCCUAAGGAGAAGACUGCGGGUUCGAGUCCCAUACGGAACG [U7A G63A] belongs 0.668; to GUUCCGAGGGCGUAAUGGUAACGCGUCUCGCUCCUAAGGAGAAGACUGCGGGUUCGAGUCCCGUAUGGAACG [U7A U8G C30G C66U], no more than 0.5; to GUUCCGCUGGCGUAAUGGUACCGCGUUUCCCUCCUAAGGAGAAGACUGCGGGUUCGAGUCCCGUACGGAACG [U7C A21C C27U], no more than 0.5. Turning to GUUCCGCUGGCGUAAUGGUAACGCGUCUCCCUCCUAGGGAGCAGACUGGGGGUUCGAGUCCCGUAGGGAUCG [U7C A37G A42C C49G C66G A70U], the yeast fitness is no more than 0.5. Take GUUCCGCUGGCGUAAUGGUGGCGCGUCUCCCUCCUAAGGAGAAGACUGCGGGUUCGAGUCCCGUACGGAACG [U7C A20G A21G]: the yeast fitness is 0.562.

In the case of GUUCCGAUGGCGUAAUGGUAACGCGUCUCCCUCCUAAGGAGAAGACUGCGGGUUCGAGUCCCGCACGGAACG [U7A U64C], the yeast fitness amounted to 0.829. GUUCCGAUGGCGUAAUGGCAACGCGUCUCCCUCCUAAGGAGAGGACUGCGGGUUCGAGUGCCGUACGGAACG [U7A U19C A43G C60G]: the yeast fitness was no more than 0.5.

Consider GUUCCGAUGGCGUAAUGGUAACGCGUCUCCCUCCUAAGGAGAAGACUGCGGGAUCGAGUCCCGUACGGCACG [U7A U53A A69C], for which the yeast fitness was 0.545. Turning to GUUCCGCUGGCGUAGUAGUAACGCGUCUCCCUCCUAAGGAGAAGACUGCGGGUUCGAGUCCCGUCCGGAGCG [U7C A15G G17A A65C A70G], the yeast fitness was no more than 0.5. In the case of GUUCCGCUGGCGUGAUAGUAACGCGUCUCCCUCCUAAGGAGAAGACUGCGGGUUCGAGUCCCGUACGGUACG [U7C A14G G17A A69U], the yeast fitness was 0.553.

With GUUCCGAUGGCGUAACGGUAACAUGUCUCCCUCCAAAGGAGAAGACUGCGGGUUCGAGUACCGUACGGCACG [U7A U16C G23A C24U U35A C60A A69C], the yeast fitness is no more than 0.5. To GUUCCGCUGGCGUAAUGGUAACGCGUCUCCCUCCUACGGAGAAGACUGCGGGUUCGAGUCGCGUACGGAACG [U7C A37C C61G] belongs no more than 0.5. Take GUUCCGCUGGCGUGAUAGUAACGCGUCUCCCUCCUAAGGAGAAGACUCCGGGUUCGAGUCCCGUACGGAUCG [U7C A14G G17A G48C A70U]: the yeast fitness is no more than 0.5. For the variant GUUCCGCUGGCGUGAUGGGAACGCGUCUGCCUCCUAAGGAGAAGACUGAGGCUUCGAGUCCCAUACGGAACG [U7C A14G U19G C29G C49A G52C G63A], the yeast fitness is no more than 0.5. To GUUCCGACAGCGUAAUGGUAACGCGUCUCCCUUCUAAGGAGAAGACUGCGGGUUCGAGUCCCGUACGGAACG [U7A U8C G9A C33U] belongs no more than 0.5; to GUUCCGCUGGCGUAAUGGUUACGCGUCUCCCUCCUGAGGAGAAGACUGCGGGUUCGAGUCCUGUACGGAACG [U7C A20U A36G C62U], no more than 0.5.

Consider GUUCCGCUGGCGUAAUGGUUACGCGUCUCCCUCCUGAGGUGAAGACUGCGGGUUCGAGUCCCGUACGGAACG [U7C A20U A36G A40U], for which the yeast fitness was no more than 0.5. To GUUCCGAGGGCGUAAUGGUAACGCGUCUCCCUCCUUAGGAGAUGACUGCGGGUUCGAGUCCCGUACGGAACG [U7A U8G A36U A43U] belongs no more than 0.5; to GUUCCGCUGGCGUCAUGGUAACGCGUCUCCCUCCUAAGGAGAAGACUGCGGGUUCGAGUCCCGUCCGGAACG [U7C A14C A65C], 0.533. With GUUCCGAUGGCGUAAUGGAAACGCGUCUACCUCCUAAGGAGAAGACUGCGGGUUCGAGUCCCGUACGCAACG [U7A U19A C29A G68C], the yeast fitness was no more than 0.5. With GUUCCGACGGCGUAAUAGUAACGCGUGUUCCUCCUAAGGAGACGACUGCGGAUUCGAGUCCCGUACGGAACG [U7A U8C G17A C27G C29U A43C G52A], the yeast fitness is no more than 0.5. For GUUCCGAUGGCGAAAUGGUAUCGCGUCUCCCUCCUAAGGAGAAGUCUGCGGGUUCGAGUCCCGUACGGAACG [U7A U13A A21U A45U], the yeast fitness is 0.649. To GUUCCGAUGGCGUAAUGGUAACGCGUCUCCCUCCUAAGGAGAAGACAGCGGGUUGGAGUCCCGUACGAAACG [U7A U47A C55G G68A] belongs no more than 0.5; to GUUCCGCUGGCGUAAUGGUAACGCGUCUCCCUCCUGAGGAGAAGACUGCGGGUUCGUGUCCCGUACGGAACG [U7C A36G A57U], 0.566. GUUCCGAUGGCGUAACGGUAUCGCGACUCCCUCCUAAGGAGAAGAUUGCGGGUUCGAGUUCCGUACGGAACG [U7A U16C A21U U26A C46U C60U]: the yeast fitness is 0.55. As to GUUCCGAUGGCGUAAUGGGAACGCGUCUCCCUCCUAAGGAGAAGACUGCGGGUUCGAAUCCCGUACGGAACG [U7A U19G G58A], the yeast fitness was no more than 0.5. Turning to GUUCCGACGGCGUAAUAGUAACGCGUGUUCCCCCUAAGGAGACGACUGCGGAUUCGAGUCCCGUACGGAACG [U7A U8C G17A C27G C29U U32C A43C G52A], the yeast fitness was no more than 0.5. In the case of GUUCCGCUGGCGUAAUGGUAACGCGUCUCCCUCCUGAGGAGAUGACUGCGGGUUCGAGUCCGGUACGGAACG [U7C A36G A43U C62G], the yeast fitness was determined as 0.603. To GUUCCGAUGGCGUAACAGUAACGCGUCUUCAUCCUAAGGAGAAGACUGCGGGUUAGAGUCCCGUACGGAACG [U7A U16C G17A C29U C31A C55A] belongs no more than 0.5; to GUUCCGCUGGCGUAAUGGUAACGCGUCUCCCUCCUAGGGAGCAGACUGGGGGUUCGAGUCUCAUACGGAACG [U7C A37G A42C C49G C61U G63A], no more than 0.5; to GUUCCGAUGGCGUAAUGGUAACGCGUCGCACUCCUAAGGAGAAGACUGCGGAUUCGAGUCCCGUACGGAACG [U7A U28G C30A G52A], 0.595. To GUUCCGCUGGCGUAAUGGUACCGCGUCUCCAUCCUAAGGAGAAGACUGCGGGUUCGAGUCCCGUACGGAACG [U7C A21C C31A] belongs no more than 0.5. With GUUCCGCUGGCGUAAUGGUGACGCGUCUCCCUCCUACGGAGAAGACUGCGGGUUCGAGUGCCGUUCGGACCG [U7C A20G A37C C60G A65U A70C], the yeast fitness is no more than 0.5. GUUCCGCUGGCGUAAUGGUAACGCGUCUCCCUCCUUAGGAGAAGACUGCCGGUUCGAGUACCGUACGGAACG [U7C A36U G50C C60A]: the yeast fitness came to 0.57.
